Test system: Huh-7.5 HCV Rluc replicon, luciferase luminescence, 72 h
Assay: inhibition of HCV replicon replication, late-stage follow-up, orthogonal assay for HCV NS3 helicase inhibitor project, cell-based, luminescence, Renilla luciferase replicon (AID 623962)
Conditions: at 10 µM; stronger effect = higher value
How it was run: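 Dosing: one concentration, 10 µM in 0.5% DMSO / Assay system: Huh-7.5 HCV Renilla luciferase replicon cells / Benchmarks: DMSO-treated cells as uninhibited reference / Signal: Renilla luciferase luminescence of lysed cells / Schedule: cell attachment 4-5 h, then compound exposure 72 h, 37 °C, 5% CO2 / Read-out basis: % replication inhibition versus DMSO-treated cells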

Compound | inhibition
COc1ccc(C(=O)Nc2ccc(-c3nc4ccc(-c5nc6ccc(C)c(S(=O)(=O)O)c6s5)cc4s3)cc2)cc1 | 64%
CS(=O)(=O)c1ccc2nc(NC(=O)c3ccc4ncsc4c3)sc2c1 | 55%

Reference: PubChem BioAssay AID623962 (The Scripps Research Institute Molecular Screening Center, 2012)
